A value given as a limit tells only on which side of the number the result lay.

These results are taken from PMC3190670 (ChemMedChem, 2011).

In this assay the test system is Bovine brain tubulin. In words: turbidimetric tubulin assembly. The format is biochemical, Bos taurus. The conditions noted are these: read-out: IC50 ± SD [μM]^[a]; 10 μM tubulin, glutamate buffer, GTP, 30°C, 20 min. An outline of the steps:
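Purified bovine brain tubulin was preincubated with varying test-compound concentrations in glutamate buffer at 30°C, then cooled to 0°C. GTP was added, and mixtures went into 0°C cuvettes and were warmed to 30°C. Assembly was followed turbidimetrically in a recording spectrophotometer. IC50 was the concentration that cut the extent of assembly by 50% after 20 min.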

Consider `C=C(Br)C(=O)Nc1cccc2oc(C(=O)c3cc(OC)c(OC)c(OC)c3)cc12` [4a, 2-Bromo-N-[2-(3,4,5-trimethoxybenzoyl)-1-benzo[b]furan-4-yl]acrylamide], for which the concentration for half-maximal inhibition (IC50) was > 40 µM.

Take `COc1cc(C(=O)c2cc3cc(N)cc(OC)c3o2)cc(OC)c1OC` [3i, (5-Amino-7-methoxybenzo[b]furan-2-yl)(3,4,5-trimethoxyphenyl)methanone]: the 50% inhibitory concentration (IC50) was 3.1 ± 0.2 µM.

Consider `COc1cc(C(=O)c2oc3c(OC)cc(N)cc3c2C)cc(OC)c1OC` [3j, (5-Amino-3-methyl-7-methoxybenzo[b]furan-2-yl)(3,4,5-trimethoxyphenyl)methanone], for which the IC50 was found to be 1.6 ± 0.1 µM.

With `COc1cc2oc(C(=O)c3cc(OC)c(OC)c(OC)c3)c(C)c2cc1N` [3h, (5-Amino-3-methyl-6-methoxybenzo[b]furan-2-yl)(3,4,5-trimethoxyphenyl)methanone], the concentration for half-maximal inhibition (IC50) amounted to 0.56 ± 0.08 µM.

As to `COc1ccc(/C=C\c2cc(OC)c(OC)c(OC)c2)cc1O` [1a, CA-4, reference compound], the 50% inhibitory concentration (IC50) was […].

For the compound `COc1cc2oc(C(=O)c3cc(OC)c(OC)c(OC)c3)cc2cc1N` [3g, (5-Amino-6-methoxybenzo[b]furan-2-yl)(3,4,5-trimethoxyphenyl)methanone], the half-maximal inhibitory concentration (IC50) was 1.4 ± 0.01 µM.
